Results collected from several papers.
Protocols differ between the studies behind these lines.
Target: Dual specificity mitogen-activated protein kinase kinase 7 (MAP2K7, Homo sapiens, UniProt O14733)
One construct used (O14733 1-419): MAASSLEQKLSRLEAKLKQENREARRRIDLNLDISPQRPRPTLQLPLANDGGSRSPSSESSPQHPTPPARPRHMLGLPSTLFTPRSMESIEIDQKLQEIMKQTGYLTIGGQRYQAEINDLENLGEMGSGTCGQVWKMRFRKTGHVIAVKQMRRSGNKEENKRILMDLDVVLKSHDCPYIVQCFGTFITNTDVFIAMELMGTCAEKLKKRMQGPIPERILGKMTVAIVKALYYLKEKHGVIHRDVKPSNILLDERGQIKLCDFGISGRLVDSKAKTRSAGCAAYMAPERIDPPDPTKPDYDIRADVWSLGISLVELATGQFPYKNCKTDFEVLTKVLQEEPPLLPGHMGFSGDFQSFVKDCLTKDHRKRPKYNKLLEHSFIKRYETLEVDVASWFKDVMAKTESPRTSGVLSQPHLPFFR

SMILES | test | setting | remaining binding
Nc1ncc2c(n1)-c1c([nH]c3ccc(C#CC4CC4)cc13)CCCC2 | binding, competition with immobilised ligand | 1 µM | 100%
COc1cnc(Nc2cccc(S(N)(=O)=O)c2)nc1N1CCN(c2ccccc2)CC1 | binding, competition with immobilised ligand | 1 µM | 97%
O=C(c1ccc(Nc2ncc(Cl)c(-c3ccc(Cl)s3)n2)cc1)N1CCC(N2CCCC2)CC1 | binding, competition with immobilised ligand | 1 µM | 82%
Cc1nc(Cc2cccc(C(F)(F)F)c2)sc1-c1ccc(C(N)=O)nc1 | cell-free assay, competition with immobilised ligand | 1 µM | 100%
CC1CCCN1c1nccc(-c2cnn3ncccc23)n1 (centres unmarked) | binding | 1 µM | 100%
CN(C)C(=O)Cn1cc(-c2nc([C@@](C)(c3ccc(-c4cnc(N)nc4)cc3)C3CC3)no2)cn1 | cell-free assay, competition with immobilised ligand | 1 µM | 94%
O=C(c1ccc(Nc2nccc(-c3cc4ccccc4s3)n2)cc1)N1CCC(N2CCCC2)CC1 | binding, competition with immobilised ligand | 1 µM | 26%
CN(C)c1ncnc(-c2ccc3nc(Nc4cc(CN5CCN(C(=O)CC(F)(F)F)CC5)ccn4)[nH]c3c2)c1Cl | cell-free assay, competition with immobilised ligand | 1 µM | 100%
O=C(NCCCN1CCOCC1)c1ccc(Nc2ncc(Cl)c(-c3ccc(Cl)s3)n2)cc1 | binding, competition with immobilised ligand | 1 µM | 87%
CS(=O)(=O)N1CCCC(NC(=O)[C@H](CCC2CCCCC2)NC(=O)c2ccc(CNc3ncnc4c3nnn4-c3ccccc3)cc2)C1 (some centres unmarked) | cell-free assay, competition with immobilised ligand | 0.1 µM | 100%
CN(CCCC(F)(F)F)c1nccc(-c2cnn3ncccc23)n1 | binding | 1 µM | 100%
O=C(Nc1c[nH]nc1C(=O)NC1CCNCC1)c1cc(F)cc(F)c1 | binding, competition with immobilised ligand | 1 µM | 86%
C[C@@H]1CCN(c2nccc(-c3cnn4ncccc34)n2)C1 | binding | 1 µM | 100%
CNC(=O)[C@@H]1CC[C@@H](n2c(-c3ccc4cnccc4c3)nc3ccc(C(=O)NCc4cccc(C(N)=O)c4)cc32)C1 | binding, competition with immobilised ligand | 1 µM | 100%
CN(C)c1ncc(F)c(-c2cnn3ncccc23)n1 | binding | 1 µM | 88%
CN(c1ccnc(CNc2nc(Nc3ccc4c(c3)CC(=O)N4)ncc2C(F)(F)F)n1)S(C)(=O)=O | cell-free assay, competition with immobilised ligand | 1 µM | 73%
CN(C)c1nccc(-c2cnc3ncccn23)n1 | binding | 1 µM | 88%
C[C@@H](c1cccc(C#N)c1)n1cc(Cl)cc(C(N)=O)c1=N | cell-free assay, competition with immobilised ligand | 1 µM | 99%
c1cnn2ncc(-c3ccnc(N4CCC45COC5)n3)c2c1 | binding | 1 µM | 72%
FC(F)(F)Oc1cccc(-c2cnc3ccc(-c4ccncc4)nn23)c1 | cell-free assay, competition with immobilised ligand | 5 µM | 96%
